Twelve molecules from ChEMBL document CHEMBL2069293, “Design, synthesis and evaluation of the inhibitory selectivity of novel trans-resveratrol analogues on human recombinant CYP1A1, CYP1A2 and CYP1B1” (Bioorg Med Chem, 2012) can be followed below.

Each structure is given as a SMILES string.

What all share (format): ADME
Data set [1] addresses T1, Cytochrome P450 1A1 (Homo sapiens, UniProt P04798).
T1 sequence (P04798 whole entry): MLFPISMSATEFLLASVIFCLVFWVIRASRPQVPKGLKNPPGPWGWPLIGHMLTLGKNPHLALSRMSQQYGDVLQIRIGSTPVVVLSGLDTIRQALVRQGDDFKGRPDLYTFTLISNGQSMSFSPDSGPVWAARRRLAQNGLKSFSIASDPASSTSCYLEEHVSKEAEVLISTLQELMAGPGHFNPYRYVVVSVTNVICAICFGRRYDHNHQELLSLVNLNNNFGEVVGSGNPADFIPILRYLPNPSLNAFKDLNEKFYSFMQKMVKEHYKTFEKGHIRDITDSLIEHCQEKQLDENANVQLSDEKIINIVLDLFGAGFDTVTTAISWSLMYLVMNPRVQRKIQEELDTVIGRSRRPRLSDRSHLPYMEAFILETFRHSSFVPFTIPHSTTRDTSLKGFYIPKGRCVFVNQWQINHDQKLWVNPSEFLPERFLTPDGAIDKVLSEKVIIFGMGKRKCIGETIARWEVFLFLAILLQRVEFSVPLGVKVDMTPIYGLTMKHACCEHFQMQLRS
Kind of data set: Inhibition of human recombinant CYP1A1 by spectrophotometry based 7-ethoxyresorufin O-deethylation enzyme assay. The gist of the method:
(§1)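 EROD assay: fresh DMSO solutions of test compound over various concentrations with 2 µM 7-ethoxyresorufin, 1.3 mM NADP+, 3.3 mM glucose-6-phosphate, 0.5 U/ml G6PDH, 3.3 mM MgCl2 in 100 mM potassium phosphate pH 7.4. Started with enzyme (1.25 pmol CYP1A1, or 5 pmol CYP1A2 or CYP1B1), 37 °C, 15 min. Resorufin fluorescence (ex 550/em 585) against resorufin standard. IC50 read graphically from % of control activity; three parallel experiments.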

Data set [2] concerns the target T2, Cytochrome P450 1B1 (Homo sapiens, UniProt Q16678).
T2 sequence (Q16678 whole entry): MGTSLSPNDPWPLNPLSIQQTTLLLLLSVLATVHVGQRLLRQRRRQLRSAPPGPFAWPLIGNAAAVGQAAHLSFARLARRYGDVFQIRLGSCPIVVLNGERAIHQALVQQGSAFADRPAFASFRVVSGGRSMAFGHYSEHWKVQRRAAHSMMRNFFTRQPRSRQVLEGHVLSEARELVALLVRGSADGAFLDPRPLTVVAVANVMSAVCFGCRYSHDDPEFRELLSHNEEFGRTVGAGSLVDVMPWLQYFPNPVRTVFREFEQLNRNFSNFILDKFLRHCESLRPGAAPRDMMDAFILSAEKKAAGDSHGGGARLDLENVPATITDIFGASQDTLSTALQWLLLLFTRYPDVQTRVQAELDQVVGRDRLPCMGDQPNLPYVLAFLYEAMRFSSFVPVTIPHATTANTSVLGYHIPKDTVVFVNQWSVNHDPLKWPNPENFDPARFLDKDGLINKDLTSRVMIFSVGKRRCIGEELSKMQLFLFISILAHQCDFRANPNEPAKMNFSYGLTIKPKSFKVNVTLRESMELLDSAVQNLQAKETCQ
Kind of data set: Inhibition of human recombinant CYP1B1 by spectrophotometry based 7-ethoxyresorufin O-deethylation enzyme assay. The gist of the method:
as §1

Data set [3] relates to CYP1A2 / CYP1B1. Kind of data set: Selectivity ratio, ratio of IC50 for human recombinant CYP1A2 to IC50 for human recombinant CYP1B1. The conditions noted are these: recombinant CYP1A2 and recombinant CYP1B1, read-out: Ratio IC50.
In data set [4] the test system is CYP1A2 / CYP1A1. Kind of data set: Selectivity ratio, ratio of IC50 for human recombinant CYP1A2 to IC50 for human recombinant CYP1A1. The conditions noted are these: recombinant CYP1A2 and recombinant CYP1A1, read-out: Ratio IC50.
Data set [5] concerns the target T3, Cytochrome P450 1A2 (Homo sapiens, UniProt P05177).
T3 sequence (P05177 whole entry): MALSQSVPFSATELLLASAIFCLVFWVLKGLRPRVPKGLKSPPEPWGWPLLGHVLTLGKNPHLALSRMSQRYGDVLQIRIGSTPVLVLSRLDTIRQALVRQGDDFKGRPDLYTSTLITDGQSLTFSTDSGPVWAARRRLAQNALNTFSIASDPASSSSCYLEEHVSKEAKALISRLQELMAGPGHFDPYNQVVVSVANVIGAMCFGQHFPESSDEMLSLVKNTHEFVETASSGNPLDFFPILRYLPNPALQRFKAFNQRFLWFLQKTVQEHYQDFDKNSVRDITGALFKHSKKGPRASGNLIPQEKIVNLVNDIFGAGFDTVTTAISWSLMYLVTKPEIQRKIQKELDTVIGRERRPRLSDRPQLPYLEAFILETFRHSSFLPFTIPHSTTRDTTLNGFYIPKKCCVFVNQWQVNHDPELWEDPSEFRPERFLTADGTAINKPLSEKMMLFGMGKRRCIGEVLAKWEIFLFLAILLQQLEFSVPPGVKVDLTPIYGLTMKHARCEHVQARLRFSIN
Kind of data set: Inhibition of human recombinant CYP1A2 by spectrophotometry based 7-ethoxyresorufin O-deethylation enzyme assay. The gist of the method:
as §1

In data set [6] the target is T3, Cytochrome P450 1A2. Kind of data set: Activity of human recombinant CYP1A2 assessed as NADPH oxidation level per pmol of CYP1A2 level at 10 uM by spectrophotometry. The conditions noted are these: recombinant enzyme. The gist of the method:
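NADPH oxidation by human recombinant CYP1A2 (5 pmol/ml) in Tris buffer pH 7.4 with stilbene at 1–50 µM. Reaction started with 0.2 mM NADPH, 37 °C, 3 min. Absorbance at 340 nm read every 15 s; NADPH oxidized calculated with extinction coefficient 6.22 mM-1 cm-1.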

For `COc1cc(/C=C/c2ccc(SC)cc2)cc(OC)c1OC`, the figures for the IC50 in data set [1], in data set [2] and in data set [5] were 3600 nM, 2600 nM and 7000 nM, respectively. For the same molecule, the selectivity ratio in data set [3] was determined as 2.7; in data set [4], 1.9. The Activity in data set [6] amounted to 2.22 µM/min.
With `COc1ccc(/C=C/c2ccc(SC)cc2)c(OC)c1`, the IC50 (as a rule, the point on the concentration scale where inhibition reaches its midpoint) in data set [1] came out at 2400 nM; in data set [2], 2000 nM; in data set [5], 8100 nM. Besides, the selectivity ratio is 4.1 in data set [3] and 3.4 in data set [4]. Further, the Activity in data set [6] was less than 0.3 µM/min.
For the molecule `COc1cc(OC)c(/C=C/c2ccc(SC)cc2)c(OC)c1`, the IC50 in data set [1] amounted to 400 nM; in data set [2], 500 nM; in data set [5], 6500 nM. The selectivity ratio in data set [3] was 17; in data set [4], 16.3. For the same molecule, the Activity in data set [6] is less than 0.3 µM/min.
Consider `COc1ccc(/C=C/c2ccc(SC)cc2)cc1`, for which the IC50 in data set [1] amounted to 28000 nM; in data set [2], 5500 nM; in data set [5] it was 23000 nM. Further, the selectivity ratio in data set [3] turned out to be 4.2; in data set [4] it was 0.8. Also, the Activity in data set [6] was less than 0.3 µM/min.
For `COc1cccc(/C=C/c2ccc(SC)cc2)c1OC`, the IC50 is 1800 nM in data set [1], 1100 nM in data set [2] and 22000 nM in data set [5]. Further, the values for the selectivity ratio in data set [3] and in data set [4] were 20 and 12.2, respectively. Further, the Activity in data set [6] is less than 0.3 µM/min.
In the case of `COc1ccc(OC)c(/C=C/c2ccc(SC)cc2)c1`, the IC50 in data set [1] was found to be 3800 nM; in data set [2], 1100 nM; in data set [5] it was 39500 nM. Further, the selectivity ratio was 35.9 in data set [3] and 10.4 in data set [4]. Moreover, the Activity in data set [6] is less than 0.3 µM/min.
With `COc1ccccc1/C=C/c1ccc(SC)cc1`, the figures for the IC50 in data set [1], in data set [2] and in data set [5] were 1000 nM, 300 nM and 7500 nM, respectively. The results for the selectivity ratio in data set [3] and in data set [4] were 25 and 7.5, respectively. For the same molecule, in data set [6], the Activity was less than 0.3 µM/min.
Consider `COc1cc(/C=C/c2ccc(SC)cc2)cc(OC)c1`, for which the IC50 in data set [1] was determined as 1400 nM; in data set [2], 1500 nM; in data set [5], 5000 nM. Also, the selectivity ratio was 3.3 in data set [3] and 3.6 in data set [4]. For the same molecule, in data set [6], the Activity was less than 0.3 µM/min.
For the molecule `COc1cccc(/C=C/c2ccc(SC)cc2)c1`, the IC50 is 1100 nM in data set [1], 500 nM in data set [2] and 11500 nM in data set [5]. For the same molecule, the selectivity ratio was found to be 23 in data set [3] and 10.5 in data set [4]. In addition, the Activity in data set [6] was less than 0.3 µM/min.
Regarding `CSc1ccc(/C=C/c2ccccc2Cl)cc1`, the results for the IC50 in data set [1], in data set [2] and in data set [5] were 1000 nM, 300 nM and 14500 nM, respectively. The figures for the selectivity ratio in data set [3] and in data set [4] were 48.3 and 14.5, respectively.
As for `COc1ccc(/C=C/c2ccc(SC)cc2)c(OC)c1OC`, the figures for the IC50 in data set [1], in data set [2] and in data set [5] were 900 nM, 1000 nM and greater than 50000 nM, respectively. For the same molecule, the selectivity ratio is greater than 50 in data set [3] and greater than 55.5 in data set [4]. Moreover, in data set [6], the Activity is less than 0.6 µM/min.
With `COc1cc(OC)c(OC)cc1/C=C/c1ccc(SC)cc1`, the IC50 in data set [1] amounted to 800 nM; in data set [2], 900 nM; in data set [5], 15000 nM. In addition, the selectivity ratio in data set [3] amounted to 16.7; in data set [4], 18.7. For the same molecule, in data set [6], the Activity stood at 2.91 µM/min.
